Bioassay records as filed in PubChem.
This is a sample that favours compounds with a hit; in the whole collection about 5.8% have one here.
T cruzi growth-1: T. cruzi intracellular proliferation inhibitors, primary screen, cell-based, beta-gal Tulahuen parasites, NIH3T3 host, luminescence; T. cruzi beta-gal in NIH3T3, GalScreen luminescence, 90 h; 77,000 compounds, 5.9% hits; AID 624255, 2012; inhibition, % at 8.34 µM;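 active = mean inhibition above about 93%, with at least 55% of replicates each passing it, limit read from the data, passing the limit was not always enough; inconclusive = only one of those two conditions holds; inactive = neither condition holds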
IDH1 R132H inh: inhibitors of IDH1 R132H reductase, primary screen, biochemical, plate reader, single point. 70,000 compounds, 0.18% hits. inhibition, % at 10 µM. diaphorase/resazurin fluorescence, 60 min; in the data active = inhibition above about 34%; inconclusive = no clear call, values can overlap the other calls; inactive = below about 11%;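 note: 0% = DMSO and 100% = no enzyme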
Target sequence (O75874 whole entry R132H): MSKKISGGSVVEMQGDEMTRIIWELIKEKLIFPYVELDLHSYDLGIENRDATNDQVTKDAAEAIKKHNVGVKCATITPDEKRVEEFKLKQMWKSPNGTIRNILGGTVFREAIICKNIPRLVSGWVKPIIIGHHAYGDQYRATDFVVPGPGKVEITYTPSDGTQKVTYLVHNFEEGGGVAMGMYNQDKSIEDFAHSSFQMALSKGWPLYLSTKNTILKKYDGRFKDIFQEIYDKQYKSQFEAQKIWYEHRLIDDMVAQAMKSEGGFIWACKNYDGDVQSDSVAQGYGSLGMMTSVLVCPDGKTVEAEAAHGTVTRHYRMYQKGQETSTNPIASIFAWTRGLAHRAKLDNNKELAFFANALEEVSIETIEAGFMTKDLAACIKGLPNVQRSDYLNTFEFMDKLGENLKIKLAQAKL
GASC1 inh: inhibitors of GASC-1 (KDM4C) histone demethylase, primary screen, biochemical, single concentration HTS | Lysine-specific demethylase 4C (Homo sapiens), Q9H3R0 | GST-KDM4C 2-372, H3K9me3 peptide, LANCE TR-FRET | inhibition, % at 12.5 µM | 96,000 compounds, 0.15% hits;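 active = mean replicate inhibition above about 25%, with at least 55% of replicates also reaching it, limit read from the data, passing the limit was not always enough; inconclusive = only one of those two conditions met; inactive = neither condition met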
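Material: GST-tagged GASC-1 (JMJD2C) catalytic fragment, aa 2-372. Input: enzyme final amount 10 nM. Medium: HEPES buffer, pH 7.5, plus ascorbate. Reagent: H3K9me3 peptide substrate, Fe(II), 2-oxoglutarate. Doses: single dose. Times: reaction 30 min RT, detection step 1 h RT. Measured by: LANCE TR-FRET. Evaluation: Fall in 671/618 emission ratio as inhibition.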
Pf Dd2 growth: P. falciparum Dd2 growth inhibitors, primary screen, SYBR Green fluorescence, single dose replicates. 72 h; stronger effect = lower value. activity change, % at 10 µM. 94,000 compounds, 2.3% hits; in the data active = activity change below about -80%; inconclusive = no clear call, values can overlap the other calls
T cruzi growth-2: T. cruzi intracellular proliferation inhibitors, confirmation, cell-based, NIH3T3 host, beta-gal parasite, luminescence, cherry-pick; shares compounds with T cruzi growth-1; 5,600 compounds, 72% hits; inhibition, % at 8.35 µM; T. cruzi beta-gal in NIH3T3, GalScreen luminescence, 90 h;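 active = mean replicate inhibition above about 95% and at least 55% of replicates individually reaching it, limit read from the data; inconclusive = only one of the two criteria is met; inactive = neither criterion is met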
T cruzi growth-3: inhibitors of intracellular T. cruzi replication, confirmation, NIH3T3 host cells, beta-gal parasites, cherry-pick, set 2; T. cruzi beta-gal in NIH3T3, GalScreen luminescence, 90 h; shares compounds with T cruzi growth-1; inhibition, % at 2.09 µM; 5,600 compounds, 21% hits;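 active = mean inhibition above about 95%, with at least 55% of replicates also reaching it, limit read from the data; inconclusive = meets just one of the two conditions; inactive = meets neither condition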;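 note: plate controls were neutral control median for no effect and positive control median for full effect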
3T3 cytotox: cytotoxicity in mouse NIH/3T3 fibroblasts, confirmation, cytotoxicity control for T. cruzi proliferation inhibitor project, cell-based, cherry-pick, single point; AID 651742, 2012; NIH/3T3 viability, CellTiter-Glo ATP luminescence, 90 h; cytotoxicity (signal decrease), % at 8.35 µM; shares compounds with T cruzi growth-1; 5,600 compounds, 14% hits;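 active = mean signal decrease across replicates above about 35% based on untreated-well scatter, with enough replicates individually passing, limit read from the data; inconclusive = no rule stated though some were filed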;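 note: 0% = median of neutral control wells and 100% = median of positive control wells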
3T3 cytotox 2: NIH/3T3 fibroblast cytotoxicity, confirmation, cytotoxicity control, cell-based, cherry-pick, single point, set 2; shares compounds with T cruzi growth-1; NIH/3T3 viability, CellTiter-Glo ATP luminescence, 90 h; inhibition, % at 24.9 µM; AID 651744, 2012; 5,600 compounds, 56% hits;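 active = mean loss of cell viability signal at or above a set limit, and enough replicates individually reaching it; inconclusive = meets only the mean limit or only the replicate share; inactive = meets neither condition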;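 note: 0% = median of neutral control wells and 100% = median of positive control wells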
Numbers without * were called inactive; ? = inconclusive; · = no result given.

SMILES	T cruzi growth-1	IDH1 R132H inh	GASC1 inh	Pf Dd2 growth	T cruzi growth-2	T cruzi growth-3	3T3 cytotox	3T3 cytotox 2
CCS(=O)(=O)N1CCCCN2[C@@H](CO)[C@@H](c3ccc(-c4ccccc4F)cc3)[C@@H]2C1	106*	·	-2	-43	90	16	11	57*
COC(=O)c1c(=O)n(O)c2cc(Cl)c(Cl)cc2[n+]1[O-]	·	0	·	·	·	·	·	·
C[C@@H]1CN([C@H](C)CO)C(=O)c2cccc(NC(=O)NC3CCCCC3)c2O[C@@H]1CN(C)Cc1ccc(Oc2ccccc2)cc1	48	1	0	-49	·	·	·	·
COCC(=O)N1[C@H](C#N)[C@H](c2ccc(C#CCC3CCCC3)cc2)[C@H]1CO	88	·	-3	8	·	·	·	·
CCCN1C[C@H](C)[C@H](OC)CN(C)C(=O)c2cc(NS(=O)(=O)c3cn(C)cn3)ccc2OC[C@H]1C	-35	0	0	20	·	·	·	·
COC(=O)c1ccccc1NC(=O)c1cccc(NC(=O)COc2cc(C)c(Cl)c(C)c2)c1C	·	0	·	·	·	·	·	·
COc1ccc(CN(C)C[C@@H]2OCCCC[C@H](C)Oc3ccc(NC(=O)Nc4ccc(F)cc4)cc3C(=O)N([C@H](C)CO)C[C@@H]2C)cc1	65	0	0	-20	·	·	·	·
C/C=C/c1ccc2c(c1)O[C@H](CN(C)Cc1cccnc1)[C@H](C)CN([C@@H](C)CO)S2(=O)=O	?	2	-1	2	75	-7	3	20
CCCC#Cc1ccc([C@H]2[C@H]3CN(S(=O)(=O)c4ccccc4F)CCCCN3[C@H]2CO)cc1	?	·	1	-10	111*	77	23	105*
C[C@@H]1CCCCO[C@H](CN(C)C(=O)Nc2ccc(C(F)(F)F)cc2)[C@@H](C)CN([C@H](C)CO)C(=O)c2cc(NS(=O)(=O)c3ccc(F)cc3)ccc2O1	100*	4	0	-32	109*	49	-11	-11
CO[C@H](CN(C)S(=O)(=O)c1cccc(Cl)c1)[C@H](C)CN([C@@H](C)CO)S(=O)(=O)c1ccc(Cl)cc1	86	0	-3	-17	·	·	·	·
CC1(C)CC(=O)C=C(NCC2CCN(C(=S)Nc3ccccc3)CC2)C1	·	0	·	·	·	·	·	·
C[C@H](CO)N1C[C@H](C)[C@H](CN(C)Cc2ccc(-c3ccccc3)cc2)Oc2cc(C#C[C@@H](C)O)ccc2S1(=O)=O	103*	0	0	-67	96*	115*	52*	102*
COc1ccc(S(=O)(=O)N[C@@H]2C=C[C@H](CC(=O)N3CCC(Cc4ccccc4)CC3)O[C@@H]2CO)cc1	?	0	0	-13	25	11	11	32*
CCCC#Cc1ccc([C@H]2[C@@H](C#N)N(C(=O)C3CC3)[C@@H]2CO)cc1	?	·	-1	-26	103*	86	-29	15
C[C@@H]1CN([C@H](C)CO)C(=O)c2cc(NC(=O)Nc3ccc(F)cc3)ccc2O[C@@H](C)CCCCO[C@@H]1CN(C)Cc1ccc(Cl)c(Cl)c1	101*	0	12	-79	96*	105*	-29	-12
CN1c2ccc(C#Cc3cccnc3)cc2[C@H]2[C@H](CCN2S(=O)(=O)c2ccc(F)cc2)[C@@H]1CO	103*	·	0	-64	98*	89	15	31*
C[C@@H]1CCCCO[C@@H](CN(C)Cc2ccc(Cl)c(Cl)c2)[C@@H](C)CN([C@H](C)CO)C(=O)c2cc(NC(=O)Nc3cccc4ccccc34)ccc2O1	120*	-1	1	-18	103*	77	-13	-17
C[C@@H]1CCCCO[C@@H](CN(C)C(=O)Nc2cccc3ccccc23)[C@H](C)CN([C@@H](C)CO)C(=O)c2cc(NC(=O)Nc3ccccc3)ccc2O1	44	2	7	-31	·	·	·	·
C[C@@H]1CN([C@@H](C)CO)C(=O)Cc2cc(NS(=O)(=O)c3cccs3)ccc2O[C@H]1CN(C)Cc1ccc(C(=O)Nc2ccccc2N)cc1	21	0	0	-23	·	·	·	·
C[C@H](CO)N1C[C@H](C)[C@@H](CN(C)C(=O)c2cccc(F)c2)Oc2ncc(-c3ccccc3)cc2C1=O	11	-3	0	-14	·	·	·	·
N#C[C@@H]1[C@@H](c2ccc(-c3cccc(F)c3)cc2)[C@H](CO)N1C(=O)NC1CCCC1	97*	·	-1	-62	105*	95	24	38*
CC(=O)Nc1ccc2c(c1)C(=O)N(C)[C@H]1CC[C@@H](CC(=O)NCC3CC3)O[C@@H]1CO2	-21	·	-1	11	·	·	·	·
COc1ccc(NC(=O)Nc2ccc3c(c2)C(=O)N([C@@H](C)CO)C[C@H](C)[C@@H](CN(C)S(=O)(=O)c2cccs2)OCCCC[C@@H](C)O3)cc1	-2	2	-1	-79	·	·	·	·
CCN1CCN(C(=S)c2cc(I)c(OCC(=O)Nc3cccc(C)c3)c(OC)c2)CC1	·	-1	·	·	·	·	·	·
SMILES	T cruzi growth-1	IDH1 R132H inh	GASC1 inh	Pf Dd2 growth	T cruzi growth-2	T cruzi growth-3	3T3 cytotox	3T3 cytotox 2
CC(C)CC#Cc1ccc2c(c1)O[C@H](CN(C)C(=O)NC(C)C)[C@@H](C)CN([C@H](C)CO)S2(=O)=O	85	0	-1	-5	·	·	·	·
C[C@H](CO)N1C[C@H](C)[C@H](CN(C)C(=O)Nc2ccc(F)cc2)Oc2c(NC(=O)c3ccc(-c4nccs4)cc3)cccc2C1=O	·	·	-1	·	·	·	·	·
C[C@H]1CCCCO[C@H](CN(C)Cc2ccccc2)[C@@H](C)CN([C@@H](C)CO)C(=O)c2cc(NS(=O)(=O)c3ccc(Cl)cc3)ccc2O1	109*	·	-1	2	101*	54	5	104*
C[C@@H]1CN([C@H](C)CO)C(=O)c2cc(/C=C/c3ccccc3)cnc2O[C@@H]1CN(C)Cc1ccccc1F	116*	3	-2	-24	92	58	-1	35*
C[C@@H]1CN([C@H](C)CO)C(=O)c2cccc(NC(=O)Nc3ccc(C(F)(F)F)cc3)c2O[C@@H]1CN(C)CC1CC1	37	0	0	-40	·	·	·	·
C/C=C/c1ccc2c(c1)O[C@H](CN(C)Cc1ccc(F)cc1)[C@@H](C)CN([C@H](C)CO)S2(=O)=O	104*	0	-1	-58	?	93	?	106*
C[C@H]1CCCCO[C@@H](CN(C)S(=O)(=O)c2ccc(F)cc2)[C@@H](C)CN([C@@H](C)CO)C(=O)c2cc(NC(=O)NC3CCCCC3)ccc2O1	69	-10	-1	-60	·	·	·	·
